Screening results from PubChem.
Hits are enriched below; roughly 2.3% of the tested compounds scored in any of these assays.
TRPC6 activator – mouse TRPC6 channel activation. Q61143. HEK293-TRPC6 membrane potential dye fluorescence; hits give high values. B-score at 10 µM. 0.13% of 310,000 active;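 active means B-score of the integrated fluorescence ratio above library mean plus 3 SD, and starting fluorescence ratio within library mean plus 5 SD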;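 further: higher score means more depolarization so channel activation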
TRPC6 inhibitor – blocks the mouse TRPC6 cation channel; Q61143; B-score at 10 µM; 1.1% of 310,000 active; HEK293-TRPC6, membrane potential dye, ACh-evoked depolarization; hits give low values;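 active means B-score under library mean minus 3 SD, initial fluorescence not abnormally high, positive integrated signal ratio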;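 further: B-score derived from integrated fluorescence ratio over the kinetic read; more negative B-score means stronger inhibition of depolarization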
TRPC4 agonist – activators of mouse TRPC4 channel. Q9QUQ5. HEK293 TRPC4beta/mu-opioid, Fluo4 calcium fluorescence; hits give high values. B-score at 10 µM. 0.49% of 310,000 active;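 active means B-score above 5 SD of library B-scores, and initial fluorescence ratio not above library mean plus 5 SD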;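 further: positive B-score marks a calcium rise read as TRPC4 activation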
Target sequence (Q9QUQ5 whole entry, looked up): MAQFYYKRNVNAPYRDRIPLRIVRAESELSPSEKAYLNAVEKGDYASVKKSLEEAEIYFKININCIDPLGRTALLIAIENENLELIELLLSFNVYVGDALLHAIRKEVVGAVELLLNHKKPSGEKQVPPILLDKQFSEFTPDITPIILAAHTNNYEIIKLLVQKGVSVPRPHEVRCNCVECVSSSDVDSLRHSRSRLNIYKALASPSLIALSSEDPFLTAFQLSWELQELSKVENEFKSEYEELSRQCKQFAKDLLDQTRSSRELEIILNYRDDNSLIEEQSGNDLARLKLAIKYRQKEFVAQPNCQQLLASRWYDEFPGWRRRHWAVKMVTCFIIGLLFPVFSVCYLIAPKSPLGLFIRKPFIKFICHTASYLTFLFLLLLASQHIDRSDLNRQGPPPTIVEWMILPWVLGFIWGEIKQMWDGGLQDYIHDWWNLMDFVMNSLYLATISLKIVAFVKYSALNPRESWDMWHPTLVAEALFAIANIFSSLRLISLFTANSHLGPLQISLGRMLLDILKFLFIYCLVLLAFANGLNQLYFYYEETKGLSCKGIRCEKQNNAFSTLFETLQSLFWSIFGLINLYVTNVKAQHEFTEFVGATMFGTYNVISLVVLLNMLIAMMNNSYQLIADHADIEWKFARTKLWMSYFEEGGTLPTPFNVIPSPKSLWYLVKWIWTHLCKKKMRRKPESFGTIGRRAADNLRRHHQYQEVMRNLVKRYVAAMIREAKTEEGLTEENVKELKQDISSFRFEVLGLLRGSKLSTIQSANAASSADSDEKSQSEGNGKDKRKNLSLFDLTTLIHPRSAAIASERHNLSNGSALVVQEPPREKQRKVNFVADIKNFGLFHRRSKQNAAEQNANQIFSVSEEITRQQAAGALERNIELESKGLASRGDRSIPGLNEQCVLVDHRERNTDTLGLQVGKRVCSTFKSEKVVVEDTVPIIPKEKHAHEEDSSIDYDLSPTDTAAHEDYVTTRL
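Assay system: HEK293 cells stably co-expressing mouse TRPC4beta and mu-opioid receptor / Timing: Fluo4 dye loading 45 min at room temperature, 110 s recording / Signal: Fluo4 calcium-sensitive dye fluorescence, kinetic, 1 Hz baseline / Read-out: integrated baseline-normalised fluorescence ratio, converted to per-well B score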
TRPC4 PAM – allosteric potentiators of mouse TRPC4 channel; Q9QUQ5; HEK293 TRPC4beta/mu-opioid, DAMGO EC20, Fluo-4 Ca2+ flux; hits give high values; B-score at 10 µM; 0.42% of 310,000 active;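 active means B-score of calcium response area above 5 SD of library B-scores, with initial fluorescence ratio within 5 SD of library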;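 further: B-score of integrated fluorescence ratio over time as area under calcium response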
TRPC4 block – blocks the mouse TRPC4 cation channel; Q9QUQ5; HEK293 TRPC4beta/mu-opioid, DAMGO-evoked Fluo4 calcium flux; hits give low values; B-score at 10 µM; 0.39% of 300,000 active; AID 2247;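 active means B-score over 3 SD under the library average, no early fluorescence shift, positive overall ratio signal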
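Material: HEK293 cells with stable TRPC4beta plus mu-opioid receptor expression / Probe or stimulus: DAMGO in two steps, submaximal then maximal / Compound: single concentration per test compound / Technique: kinetic Fluo4 fluorescence imaging of calcium influx / Read-out: per-well B score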
* = called active by the depositor; i = inactive.

SMILES	TRPC6 activator	TRPC6 inhibitor	TRPC4 agonist	TRPC4 PAM	TRPC4 block
O=C(NC12CC3CC(CC(C3)C1)C2)c1ccc([N+](=O)[O-])cc1	i	i	i	i	i
CN(CCCNC(=O)c1ccc(/C=N/O)nc1)CCCN(C)Cc1ccccc1	i	i	i	13*	i
Cc1ccc(Cl)cc1N1CCN(Cc2nc3ccsc3c(=O)[nH]2)CC1	i	i	i	28*	i
Cc1cc(NC(=O)Nc2cccc(Cl)c2)n(-c2ccccn2)n1	i	-5.2*	i	i	i
CCCNc1nc2ccccc2n2c(C)nnc12	i	i	i	i	-6*
CCC1=NN(C(=O)c2ccc(Cl)cc2)C(O)(c2ccc(C)cc2)C1 (stereo not given)	i	i	i	i	i
C#CCNC(=O)C1=C[C@H](c2csc3ccccc23)C[C@H](OCc2ccc(CO)cc2)O1	i	i	52*	i	i
CC(=O)c1c(C)[nH]c(C(=O)CN2C(=O)NC(C)(c3ccc(C)cc3)C2=O)c1C (stereo not given)	i	i	44*	i	i
NC1=NC(=Nc2ccc(Cl)cc2)c2ccccc21	i	i	i	i	i
CC(=O)c1ccc(NC(=O)CCn2c(=S)oc3ccccc32)cc1	i	i	i	i	i
CCC(C)(C)NC(=O)C(c1ccccc1F)N(Cc1ccco1)C(=O)Cn1nnc2ccccc21 (stereo not given)	44*	i	i	i	i
Cc1ccc(S(=O)(=O)N2CCC(=O)N(CCOC(=O)Nc3ccccc3C)CC2)cc1	i	i	i	i	i
CN1CCN(C(=O)c2cccn(Cc3c(Cl)cccc3Cl)c2=O)CC1	i	i	184*	i	i
CCC(C)NC(C(=O)Nc1ccc(Cl)c([N+](=O)[O-])c1)c1ccccc1 (stereo not given)	i	i	i	i	-7*
CCN(CC)S(=O)(=O)c1cccc(C(=O)NCC(c2ccccc2)N(C)C)c1 (stereo not given)	i	i	79*	i	i
CC(C)(C)n1nnnc1C(c1ccncc1)N(Cc1ccccc1)Cc1ccco1 (stereo not given)	i	i	i	10*	i
CCN(CC)C(=O)C1CCN(C(=O)c2oc3ccc(C)cc3c2C)CC1	i	i	i	i	i
CCCn1nnnc1NCc1ccccc1OCc1cccs1	i	i	i	i	i
CC(C(=O)Nc1nccs1)N1C(=O)c2ccccc2S1(=O)=O (stereo not given)	i	i	i	i	i
COCCn1c(SCC(=O)c2ccccc2)nc2ccccc2c1=O	i	i	i	i	-7*
OC(COCCOc1ccc(Br)cc1)CN1CCN(Cc2ccccc2)CC1 (stereo not given)	i	i	i	i	i
Fc1ccc(-c2[nH]ncc2CN2CCN(c3ccc(F)cc3)CC2)cc1	i	i	i	12*	i
CCN(CC)CC(=O)Nc1cccc2c1C(=O)c1ccccc1C2=O	i	i	i	i	i
c1ccc(Cc2c[nH]c3ccccc23)cc1	i	i	i	i	-5*
Cc1nn(C(=O)c2cccnc2)c(C)c1Sc1ccccc1	i	i	i	i	-6*
SMILES	TRPC6 activator	TRPC6 inhibitor	TRPC4 agonist	TRPC4 PAM	TRPC4 block
CN(CC(=O)Nc1ccc(Cl)cc1)C(=O)CCc1ccccc1	i	i	i	i	i
OCC1(CCc2ccccc2)CCN(Cc2cc(F)ccc2-n2cccn2)CC1	i	i	82*	i	i
N#CCCN(C(=O)c1cc2c(s1)-c1ccccc1S(=O)(=O)C2)c1ccccc1	i	i	i	i	i
O=C(COc1ccc(S(=O)(=O)N2CCCC2)cc1Cl)N1CCN(c2ccccc2)CC1	i	i	i	10*	i
Cn1c(=O)c2[nH]c(CN3CCN(Cc4ccccc4)CC3)nc2n(C)c1=O	i	i	i	i	i
CN1CCN(c2ccc(C(F)(F)F)cc2NC(=O)Nc2ccccc2)CC1	i	i	105*	17*	i
NC(=O)C1CCCN(CCc2ccccc2)C1 (stereo not given)	i	i	103*	i	i
CC(C)c1nc(SCc2ccccn2)c2c(=O)n(C)c(=O)n(C)c2n1	i	i	52*	i	i
CCN(C(=O)COC(=O)c1cc2c(s1)CCCCC2)C1CCS(=O)(=O)C1 (stereo not given)	i	i	i	i	i
CNCCOc1ccc(Cl)c(Cl)c1	i	i	75*	40*	i
CN1C2CCC1CC(N(CCc1ccccc1)C(=O)c1ccc(Cl)cc1)C2 (stereo not given)	i	i	i	i	i
COc1cc(C(c2c(O)cc(C)[nH]c2=O)c2c(O)cc(C)[nH]c2=O)ccc1O	i	i	i	i	i
COc1cc(N/C(N)=N/c2nc(C)cc(C)n2)cc(OC)c1	i	i	i	i	i
C/C(=C\c1cccc(Cl)c1Cl)C(=O)c1c(C)cc(C)[nH]c1=O	i	i	i	19*	i
COc1ccc(CN2CCN(Cc3ccc4cc(F)ccc4n3)CC2CCO)c(C)c1C (stereo not given)	i	i	i	i	i
COCCn1c(C)nnc1SCC(=O)NNC(=O)c1ccc(Cl)cc1	i	i	i	i	i
CCCCNCCCOc1ccc(C)cc1Br	i	i	i	i	i
Cc1ccc(CN2CCNC(=O)C2CC(=O)N(C)CCc2ccccc2)cc1 (stereo not given)	i	i	i	i	i
COc1cccc(OCc2cc(C(=O)N3CCC(c4ccncc4)CC3)no2)c1	i	i	i	i	i
O=C(Nc1ccc(Oc2ccccc2)nc1)C1CCN(Cc2ccccc2)CC1	i	i	i	i	-6*
CCC(=O)N/C(N)=N/c1nc(C)c2cc(OC)ccc2n1	i	i	i	i	-7*
COc1ccc(/C=N/NC(=O)c2ccc(C)cc2)cc1CN1CCN(c2ccc(F)cc2)CC1	i	i	i	i	i
Cc1cc(OCc2nc3ccccc3s2)ccc1N	i	i	i	i	i
CCCC1NC(C(=O)O)Cc2c1[nH]c1ccccc21 (stereo not given)	i	i	i	i	-6*
C#Cc1ccc(CN2CCC(Oc3cc(C(=O)NC4CC4)ccc3OC)CC2)cc1	i	i	i	i	i
COc1cccc(OCC(=O)NC2CCCCC2)c1	i	i	i	31*	i
